In the library only some 3.8% were active in any assay of this set; here they are far more common.
INS promoter inh – inhibitors of insulin promoter-driven GFP, primary screen, imaging, TRM-6 cells (human fetal islet line), eGFP reporter, cell count | reporter expression induced with tamoxifen | inhibition, % at 2 µM | actives 0.9% (n = 130,000) | AID 1273, 2008;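 active means inhibition above the mean plus 3 SD, with well images judged a real hit on visual review, cut at about 60% in these data, passing the limit was not always enough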
NPY-Y1 PAM-ag – NPY-Y1 receptor potentiators or agonists, primary screen, cell-based | actives 0.37% (n = 220,000) | activation, % at 3.6 µM | Neuropeptide Y receptor type 1 (Homo sapiens), P25929 | NPY-Y1 expressing cells, potentiator/agonist activation | AID 1304, 2008; in the data active means activation above about 33%, passing the limit was not always enough;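 further: cells stimulated with NPY at EC10 then isoproterenol at EC100; 0% = low agonist plus stimulus and 100% = saturating agonist plus stimulus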
Target sequence (P25929 whole entry, looked up): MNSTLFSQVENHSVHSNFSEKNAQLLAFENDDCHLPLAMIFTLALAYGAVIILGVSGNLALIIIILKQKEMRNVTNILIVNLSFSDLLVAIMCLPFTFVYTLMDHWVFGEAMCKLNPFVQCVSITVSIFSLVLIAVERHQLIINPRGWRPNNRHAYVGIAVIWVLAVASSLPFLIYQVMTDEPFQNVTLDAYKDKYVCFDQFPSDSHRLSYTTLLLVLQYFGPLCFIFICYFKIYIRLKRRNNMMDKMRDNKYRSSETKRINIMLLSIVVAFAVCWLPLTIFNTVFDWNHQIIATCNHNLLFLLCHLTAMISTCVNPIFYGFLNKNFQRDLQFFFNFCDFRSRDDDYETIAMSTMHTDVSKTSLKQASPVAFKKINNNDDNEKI
RAM inhibit – inhibitors of the yeast RAM network, primary screen, dse1pr::URA3 reporter, 5-FOA selection | S. cerevisiae dse1pr::URA3 reporter, 5-FOA growth OD615, 2 d; analog-sensitive cbk1-as2 kinase mutant strain | inhibition, % at 50 µM | actives 1.8% (n = 190,000) | AID 868, 2007;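 active means inhibition above a set limit, 3 SD over mean compound inhibition, cut at about 8.4% in these data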;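 further: 0% = DMSO-only wells with no growth and 100% = 10 µM 1-NA-PP1 full growth; inhibition rescues growth on 5-FOA so higher OD means more RAM inhibition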
NPY Y1 blocker – NPY-Y1 receptor antagonists, primary screen, cell-based; HEK293-CNG Y1 cells, membrane potential fluorescence; NPY at EC95, then isoproterenol; inhibition, % at 3.6 µM; actives 1% (n = 200,000); AID 1040, 2008;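 active means inhibition above the campaign mean inhibition of all tested compounds plus 3 SD, cut at about 20% in these data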;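 further: 0% = DMSO wells given NPY plus isoproterenol and 100% = isoproterenol alone without NPY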
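Assay system: HEK293 Y1/CNG channel cell line; Doses: single compound dose of 3.6 µM, 0.4% DMSO; Timing: dye 3 h, compound 60 min room temperature, stimulation 45 min; Technique: Membrane-potential fluorescent dye readout; Measure: % inhibition of NPY effect.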
NPY2 pot ag – NPY-Y2 potentiators or agonists, primary screen, cell-based | Neuropeptide Y receptor type 2 (Homo sapiens), P49146 | cells expressing NPY-Y2, potentiator/agonist read-out | activation, % at 3.6 µM | actives 0.45% (n = 220,000); in the data active means activation above about 27%;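 further: cells stimulated with NPY near EC25 plus isoproterenol at EC100; 0% = vehicle plus submaximal agonist and 100% = vehicle plus saturating agonist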
NPY Y2 blocker – NPY-Y2 receptor antagonists, primary screen, cell-based; Neuropeptide Y receptor type 2 (Homo sapiens), P49146; NPY-Y2 expressing cells, antagonist mode; inhibition, % at 2.7 µM; actives 0.99% (n = 140,000); AID 793, 2007; in the data active means inhibition above about 17%;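 further: 0% = vehicle with agonist challenge and 100% = reference antagonist with challenge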
RAM efflux-def – 5-FOA growth of efflux-deficient control yeast, dose response, counter-screen for RAM network inhibitor project, S. cerevisiae, OD615 | shares compounds with RAM inhibit | S. cerevisiae efflux-deficient reporter strain, 5-FOA growth OD615, 2 days | max inhibition, % | 1,200 tested, under 10 active; call rule not given here;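 further: plate controls were vehicle for no effect and reference inhibitor for full effect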
Starred values were filed as active, the others as inactive; · = no result shown.

SMILES | INS promoter inh | NPY-Y1 PAM-ag | RAM inhibit | NPY Y1 blocker | NPY2 pot ag | NPY Y2 blocker | RAM efflux-def
CCn1c2c(c(=N)c3c1CCC3)CCCC2 | · | 16 | · | · | -18 | · | ·
COc1ccc(OC)c(/C=C/C(=O)c2ccc(Cl)cc2)c1 | · | 11 | 13* | 6 | -4 | 1 | 5
CCOC(=O)C1=C(O)/C(=C/c2cc(OC)c(O)c(OC)c2)SC1=Nc1ccc(OC)cc1 | 38 | -4 | 16* | 2 | -11 | 0 | 10
O=C(Nc1ccc(-c2nc3ccccc3s2)cc1)c1cc(-n2cnnc2)ccc1Cl | · | -7 | 16* | -1 | 8 | 0 | 5
O=C(Nc1ccn(Cc2ccccc2F)n1)c1ccc(COc2ccc(Br)cc2)cc1 | · | 16 | 16* | 1 | 19 | 3 | 2
CCCOc1ccc(/C=N/Nc2ccccc2[N+](=O)[O-])c(OCCC)c1 | 84* | -12 | 16* | -3 | -4 | 0 | 6
COc1ccc(-c2ccc(-c3noc(-c4ccccc4)n3)c(OC)n2)cc1 | -49 | -13 | 13* | 11 | -10 | 10 | 5
Cc1ccccc1N(CC(=O)Nc1ccccc1C(=O)O)S(C)(=O)=O | 45 | -11 | 2 | -1 | -11 | -1 | ·
Cc1ccccc1OCCNc1cc(N2CCCCC2)ccc1[N+](=O)[O-] | 13 | -20 | 14* | 15 | -8 | 6 | 5
COc1ccc(C(=O)/C=C/c2ccc(OC)c(COc3ccc(F)cc3)c2)cc1 | 3 | -22 | 18* | 7 | 3 | -1 | 3
O=C(CC(c1ccccc1)(c1ccccc1)c1ccccc1)N[C@@H](Cc1ccccc1)C(=O)O | · | 7 | 13* | 9 | -11 | · | 2
CCOc1ccccc1NC(=O)C(OC(=O)c1ccc(CC)cc1)c1ccccc1 (stereo not given) | 25 | 8 | 15* | 6 | 14 | 3 | 4
O=C(N/N=C/c1ccccc1)c1ccc(OCc2ccccc2)cc1 | · | -3 | 4 | 11 | -20 | · | ·
CC1(C)CC(CCN)(Cc2ccccc2Cl)CCO1 (stereo not given) | · | 9 | · | · | -5 | · | ·
CC1=NN(c2nc(-c3ccc(C)cc3)cs2)C(=O)C1N=Nc1ccc(C(N)=O)cc1 (stereo not given) | -18 | 8 | 12* | -1 | 9 | · | 7
O=C(CC(Nc1ccccc1Cl)C(=O)OCC(=O)c1cccs1)c1ccccc1 (stereo not given) | 3 | -1 | 19* | -3 | 1 | 4 | 2
O=C(Cc1ccccc1)NNC(=O)Nc1cccc(Cl)c1 | · | 11 | 1 | -2 | 4 | 7 | ·
O=C(COC(=O)c1cc(-c2ccc(Cl)s2)nc2ccccc12)NCc1ccco1 | 23 | 3 | 12* | -1 | 15 | 2 | 4
COc1ccc(-c2nc(C#N)c(NCCCN(C)C)o2)cc1OC | 35 | -9 | 0 | 1 | 4 | -2 | ·
COc1ccc(S(=O)(=O)NN(C)c2ncc(C(F)(F)F)cc2Cl)cc1 | -15 | 8 | 0 | 3 | 10 | · | ·
CC1(C)CC(=O)C(C=Nc2ccc(C(=O)c3ccccc3)cc2N=CC2=C(O)CC(C)(C)CC2=O)=C(O)C1 | · | -10 | 0 | -2 | -9 | · | ·
COc1ccc2c(CC(=O)OCC(=O)Nc3cc(C)c(C)cc3[N+](=O)[O-])coc2c1 | 0 | 9 | 12* | 1 | 6 | 12 | 2
O=C(C1CCC1)N1CCc2cc(S(=O)(=O)NC3CCCC3)ccc21 | 6 | -5 | 3 | 4 | -12 | 0 | ·
COc1ccc2cc(C(=O)NCC(=O)O)sc(=O)c2c1OC | 29 | 2 | 1 | -1 | 6 | 0 | ·
O=C(COc1ccccc1-c1ccccc1)NCCN1C(=O)S/C(=C\c2cccnc2)C1=O | · | -3 | 2 | 1 | -7 | 8 | ·
CCN(CC)S(=O)(=O)c1cccc(-c2nnc(SCCCC(=O)c3ccccc3)o2)c1 | · | -25 | 12* | 2 | -12 | 9 | 3

Assay outcomes deposited in PubChem BioAssay by several laboratories.
